Published values gathered from unrelated publications.
Compare with care: the assays were run in different laboratories.
Target: Activin receptor type-1 (ACVR1, Homo sapiens, UniProt Q04771)
Residues used in one study (Q04771 21-509): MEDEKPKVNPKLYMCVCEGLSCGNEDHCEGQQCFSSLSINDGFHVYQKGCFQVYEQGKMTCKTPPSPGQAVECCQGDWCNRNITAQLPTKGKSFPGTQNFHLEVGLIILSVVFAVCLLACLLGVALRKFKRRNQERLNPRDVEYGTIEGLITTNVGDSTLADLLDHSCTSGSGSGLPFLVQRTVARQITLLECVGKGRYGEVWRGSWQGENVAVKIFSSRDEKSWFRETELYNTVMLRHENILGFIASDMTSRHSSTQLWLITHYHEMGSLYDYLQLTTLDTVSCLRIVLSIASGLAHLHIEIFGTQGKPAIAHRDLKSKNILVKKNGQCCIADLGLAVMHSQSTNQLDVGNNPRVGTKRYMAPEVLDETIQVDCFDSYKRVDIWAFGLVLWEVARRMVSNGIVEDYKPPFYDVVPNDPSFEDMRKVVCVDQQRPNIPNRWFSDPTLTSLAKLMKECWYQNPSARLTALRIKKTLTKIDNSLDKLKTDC

CNC(=O)[C@@H]1CC[C@@H](n2c(-c3ccc4cnccc4c3)nc3ccc(C(=O)NCc4cccc(C(N)=O)c4)cc32)C1  remaining binding (binding, competition with immobilised ligand; 1 µM): 46%
c1cncc(-c2cccc(Nc3nccc(NC4CCCCC4)n3)c2)c1  remaining binding (binding, competition with immobilised ligand; 10 µM): 15%
CSc1cccnc1N1CCN(Cc2nc3ccccc3[nH]2)CC1  remaining binding (cell-free assay, competition with immobilised ligand; 1 µM): 100%
C[C@@H]1CCN(c2nccc(-c3cnn4ncccc34)n2)C1  remaining binding (binding; 1 µM): 100%
O=C(NCC1CCOCC1)c1n[nH]cc1NC(=O)c1c(F)cccc1F  remaining binding (binding, competition with immobilised ligand; 1 µM): 96%
COCCOc1nc(-c2ccc(Cl)nc2)nc2c1CN(C(=O)c1ncn3ccccc13)CC2  remaining binding (cell-free assay, competition with immobilised ligand; 0.1 µM): 100%
CN(C)c1ncc(F)c(-c2cnn3ncccc23)n1  remaining binding (binding; 1 µM): 79%
O=C(NCCCN1CCOCC1)c1ccc(Nc2ncc(Cl)c(-c3ccc(Cl)s3)n2)cc1  remaining binding (binding, competition with immobilised ligand; 1 µM): 78%
CCN1CCN(Cc2ccc(C(=O)Nc3ccc(C)c(Oc4ccc5c(c4)CC(=O)N5)c3)cc2C(F)(F)F)CC1  remaining binding (binding, competition with immobilised ligand; 1 µM): 100%
C[C@@]1(Cc2ccc(C#N)cc2)C(=O)N(c2cc(Cl)cc(Cl)c2)c2ncc(C(=O)NC3(c4nc(C5CCC5)no4)CC3)n21  remaining binding (cell-free assay, competition with immobilised ligand; 1 µM): 89%
Cc1cnn2ncc(-c3ccnc(N(C)C)n3)c2c1  remaining binding (binding; 1 µM): 100%
C[C@H](c1cccc(C#N)c1)n1cc(Cl)cc(C(N)=O)c1=N  remaining binding (cell-free assay, competition with immobilised ligand; 1 µM): 88%
COc1ccnn2ncc(-c3ccnc(N(C)C)n3)c12  remaining binding (binding; 1 µM): 80%
COc1ccc2c(O[C@@H]3C[C@H]4C(=O)N[C@]5(C(=O)O)CC5/C=C\CCCCC[C@H](NC(=O)OC5CCCC5)C(=O)N4C3)cc(-c3csc(NC(=O)C(C)C)n3)nc2c1C (stereo partly drawn)  remaining binding (cell-free assay, competition with immobilised ligand; 1 µM): 100%
COc1ncc2cc3ccccc3nc2c1C#N  remaining binding (cell-free assay, competition with immobilised ligand; 5 µM): 100%
O=C(c1ccc(Nc2nccc(-c3cc4ccccc4s3)n2)cc1)N1CCC(N2CCCC2)CC1  remaining binding (binding, competition with immobilised ligand; 1 µM): 26%
F[C@@H]1CCN(c2nccc(-c3cnn4ncccc34)n2)C1  remaining binding (binding; 1 µM): 80%
C[C@@H](c1ccc(-n2cnc3c(N)ncnc32)cc1)N1CCc2nn(C)c(Cc3ccccc3)c2C1=O  remaining binding (binding, competition with immobilised ligand; 0.1 µM): 85%
N[C@H]1CCN(c2nccc(-c3cnn4ncccc34)n2)C1  remaining binding (binding; 1 µM): 85%
FC(F)(F)c1ccc2c(c1)nc(-c1cccnc1)n2C1CC1  remaining binding (cell-free assay, competition with immobilised ligand; 1 µM): 100%
O=C(NCCCN1CCOCC1)c1ccc(Nc2nccc(-c3cc4ccccc4s3)n2)cc1  remaining binding (binding, competition with immobilised ligand; 1 µM): 14%
